Experimental findings from ChEMBL document CHEMBL1125748, “Non-steroidal antiandrogens. Design of novel compounds based on an infrared study of the dominant conformation and hydrogen-bonding properties of a series of anilide antiandrogens” (J Med Chem, 1991) are described below.

Data set [1] can be described thus: Partition coefficient (logP). The format is physicochemical. The settings on record: octanol/water.
In data set [2] the target is T1, Androgen receptor (Rattus norvegicus) (UniProt P15207).
T1 sequence (whole entry): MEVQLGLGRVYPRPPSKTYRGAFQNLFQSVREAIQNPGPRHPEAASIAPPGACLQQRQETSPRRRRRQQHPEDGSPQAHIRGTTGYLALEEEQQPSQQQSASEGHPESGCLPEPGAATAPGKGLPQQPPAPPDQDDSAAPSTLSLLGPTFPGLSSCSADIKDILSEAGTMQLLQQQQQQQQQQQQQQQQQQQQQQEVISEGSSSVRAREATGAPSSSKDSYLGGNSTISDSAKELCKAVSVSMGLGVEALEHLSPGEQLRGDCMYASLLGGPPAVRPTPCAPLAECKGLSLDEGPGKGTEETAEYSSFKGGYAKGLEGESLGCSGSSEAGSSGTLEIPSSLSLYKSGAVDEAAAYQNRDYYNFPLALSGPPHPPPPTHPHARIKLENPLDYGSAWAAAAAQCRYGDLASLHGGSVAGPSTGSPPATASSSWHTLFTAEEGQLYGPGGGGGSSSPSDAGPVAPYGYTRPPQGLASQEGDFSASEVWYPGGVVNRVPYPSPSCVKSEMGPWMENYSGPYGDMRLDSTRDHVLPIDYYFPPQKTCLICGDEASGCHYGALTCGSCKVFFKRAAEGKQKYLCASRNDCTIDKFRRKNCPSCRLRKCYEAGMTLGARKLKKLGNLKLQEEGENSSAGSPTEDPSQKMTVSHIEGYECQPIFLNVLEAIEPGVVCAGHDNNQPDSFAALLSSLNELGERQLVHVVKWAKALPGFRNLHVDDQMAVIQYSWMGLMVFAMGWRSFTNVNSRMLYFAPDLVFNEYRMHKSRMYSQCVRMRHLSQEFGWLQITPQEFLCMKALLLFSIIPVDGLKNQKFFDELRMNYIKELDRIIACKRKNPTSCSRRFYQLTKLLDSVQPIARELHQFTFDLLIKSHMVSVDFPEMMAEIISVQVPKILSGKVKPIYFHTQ
Put plainly: In vitro relative binding affinity for rat androgen receptor.

Data set [3] concerns the target T1, Androgen receptor (Rattus norvegicus). Put plainly: Inhibition of anti-androgenic activity in vivo on groups of five rats treated with seven daily subcutaneous doses of testosterone propionate at 200 ug/kg.
Data set [4] has the same target. Put plainly: Anti-androgenic activity in vivo on groups of five rats treated with seven daily oral doses of testosterone propionate at 200 ug/kg. The note with it: in the assay text read “seven daily subcutaneous doses” for “seven daily oral doses”. The format is functional, organism-based. Put shortly:
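Male rats, five per group, castrated at 24 days of age, then given testosterone propionate 200 µg/kg subcutaneously daily for seven days. Antiandrogen was given orally, daily, over the same seven days. Rats were killed 24 h after the last dose and seminal vesicles weighed. Percent inhibition of testosterone-stimulated weight was taken against a running castrate control, and ED50 was read from the dose-response curve.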

Data set [5] shares this target. Put plainly: In vitro relative binding affinity for rat Androgen receptor.

The term logP denotes the decadic logarithm of the partition coefficient of the neutral form, usually between octanol and water. A low value points to a more hydrophilic compound. As for `CC(O)(C(=O)Nc1ccc([N+](=O)[O-])c(C(F)(F)F)c1)C(F)F` (configuration not stated), in data set [1], the logP turned out to be 3.76.

By inhibition is commonly meant the change of the read-out against control, counted positive when it falls. Consider `Cc1c(C(C)(O)C(F)(F)F)[nH]c2ccccc12` (configuration not stated), for which the relative binding affinity (RBA) in data set [2] came to 6.7. Also, the inhibition in data set [3] was determined as 33%.

By ED50 is commonly meant the midpoint of the dose-response relation. Read a high ED50 as a need for a large dose. `OC(/C=C/c1ccc(Cl)c(Cl)c1)(CCl)C(F)(F)F` (configuration not stated) showed a relative binding affinity (RBA) in data set [2] of 1.8. In data set [4], this molecule showed an ED50 of 2 mg/kg.

In data set [1], `CC(C(=O)Nc1ccc([N+](=O)[O-])c(C(F)(F)F)c1)C(F)(F)F` (configuration not stated) returned a lipophilicity (logP) of 3.71.

Take `CC(O)(CF)C(=O)Nc1ccc([N+](=O)[O-])c(C(F)(F)F)c1` (configuration not stated): the logP in data set [1] worked out at 3.5. Moreover, in data set [5], the relative binding affinity (RBA) came to 5.9.

In turn, `CC(C)(O)C(=O)Nc1ccc([N+](=O)[O-])c(C(F)(F)F)c1` [HYDROXYFLUTAMIDE] gave a logP in data set [1] of 2.7. In data set [2], this molecule showed a relative binding affinity (RBA) of 2.1.

For `NC(=O)CC(O)(/C=C/c1ccc(Cl)c(Cl)c1)C(F)(F)F` (configuration not stated), in data set [2], the relative binding affinity (RBA) turned out to be 0.5. In data set [4], this molecule gave an ED50 of 2.5 mg/kg.

In the case of `CC(C)(O)C(=O)Nc1ccc([N+](=O)[O-])cc1`, the logP in data set [1] is 1.61.

The molecule `CN(C(=O)C(C)(C)O)c1ccc([N+](=O)[O-])c(C(F)(F)F)c1` returned a logP in data set [1] of 3.06.

The molecule `CC(C)(O)C(=O)Nc1ccc(Cl)cc1` showed a logP in data set [1] of 2.

In turn, `CC(O)(C(=O)Nc1ccc([N+](=O)[O-])c(C(F)(F)F)c1)C(F)(F)F` (configuration not stated) had a logP in data set [1] of 3.21.

`CC(O)(/C=C/c1ccc(Cl)c(Cl)c1)C(F)(F)F` (configuration not stated) returned a relative binding affinity (RBA) in data set [5] of less than 0.2.

In the case of `OC(/C=C/c1ccc(Cl)c(Cl)c1)(C(F)(F)F)C(F)(F)F`, in data set [2], the relative binding affinity (RBA) is less than 0.2.

`N#CCC(O)(/C=C/c1ccc(Cl)c(Cl)c1)C(F)(F)F` (configuration not stated): the relative binding affinity (RBA) in data set [2] was determined as 3.6. Moreover, the 50% effect level in data set [4] (ED50) was put at a dose of 2.5 mg/kg.

Turning to `CC(=O)C(O)(/C=C/c1ccc(Cl)c(Cl)c1)C(F)(F)F` (configuration not stated), the relative binding affinity (RBA) in data set [2] amounted to 0.4.

For `CC(C)C(=O)Nc1ccc([N+](=O)[O-])c(C(F)(F)F)c1` [FLUTAMIDE], the lipophilicity (logP) in data set [1] was found to be 3.35.
